ALR inh: inhibitors of human sulfhydryl oxidase ALR; P55789; purified ALR, DTT oxidation, H2O2 HRP-luminol luminescence; inhibition, % (no concentration beside the values); 290,000 compounds, 3.8% hits; AID 485317;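 active = mean replicate inhibition above about 79%, with every replicate also reaching it, limit read from the data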
Target sequence (P55789 whole entry, looked up): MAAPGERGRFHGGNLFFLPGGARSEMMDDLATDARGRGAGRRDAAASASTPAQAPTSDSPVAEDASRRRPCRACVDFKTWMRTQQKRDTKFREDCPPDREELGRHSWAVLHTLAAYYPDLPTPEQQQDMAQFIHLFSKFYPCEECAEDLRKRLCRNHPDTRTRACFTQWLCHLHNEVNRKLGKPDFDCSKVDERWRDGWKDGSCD
T cell HTS: T cell immune modulators affecting CD8 T cell-vesicle binding; response (vesicle binding), % at 7 µM; 330,000 compounds, 0.068% hits; 2C CD8+ T cell-vesicle binding, flow cytometry; active compounds read low;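 active = response, share of CD8 T cells binding vesicles, and their 90th percentile fluorescence all below set limits, cut at about 80% in these data, passing the limit was not always enough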;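 also: values below 100% mean blocked vesicle binding to the CD8+ T cells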
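incubation = binding step 1.5 h, 37 °C, antibody labelling 20 min, ice | test system = 2C mouse CD8+ T cells | read-out basis = percent CD8+ FL2 mean versus row control | controls = Peptide-free naked vesicles (low) and QL9 vesicles with 0.7% DMSO vehicle (high) | detection = flow cytometry of vesicle-bound cells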
N-glyco inh: N-linked glycosylation inhibition; AID 588692; 360,000 compounds, 0.23% hits; D54 ERlucT glycosylation luciferase reporter, 24 h; percent of 100 nM tunicamycin response; reporter increase, % at 12.5 µM;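 active = mean luciferase reporter signal, scaled so untreated is 0 and the glycosylation-blocking control 100, at or above a set limit in every replicate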;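 also: luciferase carries N-glycosylation sites so blocking glycosylation raises the light; 0% = median of neutral control wells and 100% = median of 100 nM tunicamycin wells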
* = called active by the depositor; i = inactive; ? = inconclusive; · = not tested or not shown. Only a selection was taken, and hits are over-represented in it overall.

SMILES | ALR inh | T cell HTS | N-glyco inh
COc1cc(C(=O)Nc2ccc(C(=O)c3cccs3)cc2)cc(OC)c1OC | -4 | 189 | 2
CCn1cc(C(=O)NC(C)CCc2ccccc2)c(=O)c2cc(S(=O)(=O)N(C)C)ccc21 (stereo not drawn) | 3 | 0 | -3
O=C(c1cccc(F)c1)N1CCN=C1SCc1cccnc1 | 100* | 377 | -1
CC1CCC2(CC1)Nc1ccccc1C(=O)N2c1ccccc1 (stereo not drawn) | -2 | 240 | 0
CC(NC(=O)CCC(=O)c1ccccc1)c1ccc(F)cc1 (stereo not drawn) | 1 | 436 | -1
O=C(NCCCN1CCOCC1)c1cc(-c2cccs2)on1 | -5 | 415 | 46*
CCCCSCCCNC(=O)CS(=O)Cc1nc(-c2cccc(C)c2)oc1C (stereo not drawn) | 99* | 649 | 0
Cc1ccccc1S(=O)(=O)NNC(=O)C(=O)NNc1ccccn1 | 99* | 373 | 2
COc1ccc(Cn2nnnc2CN2CCN(c3ccc(OC)cc3)CC2)cc1 | 19 | 498 | 0
O=C(COc1ccc(Cl)cc1Cl)Nn1c(=S)[nH]c2ncccc2c1=O | ? | 212 | 2
CCN(C(=O)CSc1nc2ccccc2c(=O)n1-c1ccccc1F)C1CCS(=O)(=O)C1 (stereo not drawn) | · | 554 | 1
Cc1cc(SCC(=O)N/N=C/c2ccc(O)c(O)c2)c(C)cc1Br | 99* | 378 | -1
O=C(CN1CCN(c2ccc(F)cc2)CC1)N1CCOCC1 | 88* | 282 | 1
CN(C)c1ccc(-c2ccnc3c2CC(C)(C(=O)NCCC(F)(F)F)O3)cc1 (stereo not drawn) | · | · | 6
c1ccc(-c2cc3c(N4CCCC4)ncnc3s2)cc1 | 1 | 139 | -4
COCC(=O)N1CCC(Oc2ccc(C(=O)N3CCSCC3)cc2)CC1 | -2 | 219 | 4
CCOC(=O)N1CCN(C(=O)CS(=O)Cc2nc(-c3ccc(OC)c(OC)c3)oc2C)CC1 (stereo not drawn) | 99* | 200 | 4
Cc1csc2nc3cc(C(N)=O)ccc3c(=O)n12 | -8 | 607 | 3
COCCn1c(=NC(=O)CSCC(=O)Nc2cc(C)on2)sc2cc(C(=O)OC)ccc21 | 92* | 151 | 1
Cc1ccc(-n2nc(C)c(NC(=O)COC(=O)c3ccccc3NCCO)c2C)cc1 | · | 354 | 0
Cc1c(NS(=O)(=O)c2cc(C(=O)N(C)Cc3ccccc3)ccc2Cl)c(=O)n(-c2ccccc2)n1C | 2 | 829 | -2
CCSC1=N/C(=C\c2ccc(C(=O)O)cc2)C(=O)S1 | 71 | 246 | 3
Cc1ccc(CN2CCN(/N=C/c3cccnc3)CC2)cc1 | · | 281 | -6
O=C(O)c1ccc(/C=N/Nc2ccc(C(F)(F)F)cn2)cc1 | · | · | -5
Cc1cc(NS(=O)(=O)c2ccccc2)ccc1NS(=O)(=O)c1ccccc1 | · | · | -3
SMILES | ALR inh | T cell HTS | N-glyco inh
Cc1ccc(/C=C/C(=O)c2ccccc2O)cc1 | 10 | 229 | 4
CCOc1ccc(Nc2cc(C)nc3c(C)cccc23)cc1 | -26 | 260 | 0
Cc1sc(NC(=O)CSc2ncn(-c3ccccc3)n2)nc1-c1ccccc1 | -4 | 542 | 3
COc1ccc(S(=O)(=O)N2CCC(C(=O)Oc3ccc(C)cc3)CC2)cc1OC | · | 237 | 2
Cc1cc(C(=O)NNc2ccc(F)cc2)no1 | 99* | 299 | 2
CC1Cc2nc(SCC(=O)N3CCN(c4ccccc4)CC3)n(C)c(=O)c2S1 (stereo not drawn) | 98* | 356 | 1
Nc1cc(C(=O)OCC(=O)c2ccc(CC(=O)N3CCOCC3)s2)ccc1Cl | · | 0.0* | 1
Cn1cnc(S(=O)(=O)N2CCCCC2c2cc(C(=O)Nc3ccc(F)c(Cl)c3)no2)c1 (stereo not drawn) | · | · | -2
Oc1ccc(/C=N/NC(=S)Nc2cccnc2)cc1O | 99* | i | -7
NC(=O)c1ccc(-n2nnnc2SCC(=O)c2ccc(O)c(O)c2)cc1 | 96* | 207 | 0
COc1ccccc1NC(=O)N(C)C[C@@H]1OCc2cnnn2CCCC(=O)N([C@H](C)CO)C[C@H]1C | · | · | 2
O=S(=O)(Nc1ccc(O)c(NS(=O)(=O)c2ccccc2)c1)c1ccccc1 | 87* | 269 | 0
CCN(CC)C1CCCCC1NS(=O)(=O)c1ccc(Cl)cc1 (stereo not drawn) | -11 | 408 | -1
COc1ccc(N=Nc2c(N)n[nH]c2N)cc1 | 78* | 610 | -2
OCC1OC(n2cnc3c(NCc4ccccc4O)ncnc32)C(O)C1O (stereo not drawn) | · | · | -7
COc1ccc(NC(=O)CN2C(=O)COc3ccc(S(=O)(=O)N4CCCCCC4)cc32)cc1 | -4 | 347 | -3
Cc1ccc(C(=O)Nc2cc(S(=O)(=O)N3CCOCC3)ccc2N2CCCC2)cc1 | 0 | 615 | 45*
S=C(Nc1ccccc1)NC1CCN(Cc2ccccc2)CC1 | 4 | 131 | 0
O=C1SC(SCc2ccccc2Cl)=N/C1=C\c1ccc(C(=O)O)cc1 | 101* | 292 | 1
